Experimental data reported in PubChem BioAssay AID624062 (Broad Institute, 2012).
Inconclusive results are not listed.

System: S. cerevisiae W303 JC-1 mitochondrial potential, flow cytometry
Assay: yeast mitochondrial potential disruption, JC-1 dye – flow cytometry, single point, powder samples, mechanism study for antifungal respiration inhibitor project (AID 624062)
Details: hits give high values
How it was run: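 Test system: S. cerevisiae W303-1a yeast; medium: SD-CSM growth medium containing 2% glucose; measured by: flow cytometry, 488 nm excitation, JC-1 red FL2 and green FL1; reagent: JC-1 dye at 1 µg/mL; schedule: 4 h compound treatment at 30 °C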

`CCOC(=O)N1C(=O)C2(CCCCC2)N(c2ccc(C)cc2)C1=S` showed a mitochondrial depolarization score of 18.6.
